Values after ≈ are worked out from the molar mass of the structure shown. Like-named read-outs stand apart in the source and are kept apart here.

In one data set the target is T1, PfFabI (Plasmodium falciparum, UniProt Q9BH77).
T1 sequence (Q9BH77 22-432): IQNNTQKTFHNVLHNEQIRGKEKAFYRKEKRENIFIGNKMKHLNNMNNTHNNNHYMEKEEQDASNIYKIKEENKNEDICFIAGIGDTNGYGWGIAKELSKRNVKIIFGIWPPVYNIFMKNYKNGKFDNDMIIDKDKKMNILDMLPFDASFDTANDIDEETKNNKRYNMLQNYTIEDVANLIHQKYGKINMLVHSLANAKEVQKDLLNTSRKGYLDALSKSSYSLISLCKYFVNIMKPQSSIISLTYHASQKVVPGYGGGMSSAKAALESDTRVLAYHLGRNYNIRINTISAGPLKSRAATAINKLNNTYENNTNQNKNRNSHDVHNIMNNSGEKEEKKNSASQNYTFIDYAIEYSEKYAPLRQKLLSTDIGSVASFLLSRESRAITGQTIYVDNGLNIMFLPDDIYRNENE
Briefly: Inhibition of PfFabI. It counts as biochemical.

For data set [1], the system named is L. donovani promastigotes. Particulars: read-out: IC50 L. donovani promastigotes; ref Carballeira et al., 2012; cited from earlier work.
A further data set concerns the target T2, PfFabZ (Plasmodium falciparum, UniProt Q965D7).
T2 sequence (Q965D7 19-230): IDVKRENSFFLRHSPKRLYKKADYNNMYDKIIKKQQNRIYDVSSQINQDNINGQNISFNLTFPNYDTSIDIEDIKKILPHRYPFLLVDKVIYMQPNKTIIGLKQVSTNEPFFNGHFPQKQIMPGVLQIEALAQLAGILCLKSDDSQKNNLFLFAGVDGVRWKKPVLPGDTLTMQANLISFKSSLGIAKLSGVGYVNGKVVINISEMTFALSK
Briefly: Inhibition of PfFabZ. In kind it is biochemical.

The target of the next data set is PfFabG (Plasmodium falciparum, UniProt Q8I2S7). The experiment in a line: biochemical.
A further data set relates to housefly. The following applies: in words, ref de Renobales et al., 1986; cited from earlier work.
The next data set has as its system M. smegmatis mc^2 155. Particulars: ref Morbidoni et al., 2006; cited from earlier work.
For data set [2], the system named is human colon adenocarcinoma grade II cell line (HT29). The experiment in a line: Cytotoxicity to HT29 cells. Particulars: HT-29, read-out: IC50 HT29. In kind it is cell-based.
For data set [3], the system named is BALB/c murine macrophages. Particulars: read-out: Murine macrophages BALB/c IC50; ref Carballeira et al., 2012; cited from earlier work.
Data set [4] deals with human SH-SY5Y neuroblastoma cell line. The experiment in a line: Cytotoxicity to SH-SY5Y neuroblastoma cells. It counts as cell-based. The following applies: 120 h, read-out: IC50 SH-SY5Y neuroblastoma cell line. In short, it runs like this: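 Human SH-SY5Y neuroblastoma cells were first differentiated with 15 μM all-trans retinoic acid for 5 d. Test compound was then added to the culture medium, and activity was read by sulforhodamine B (SRB) assay.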

In another data set the test system is P. falciparum K1. The experiment in a line: Toxicity to P. falciparum K1 strain. It counts as cell-based, Plasmodium falciparum.
A further data set deals with caspase-3. The experiment in a line: Caspase-3 activation in SH-SY5Y cells. Particulars: 40 μM, 48h, in words. In kind it is cell-based, human.
Data set [5] relates to human SH-SY5Y neuroblastoma cells. The experiment in a line: LDH release in SH-SY5Y cells. The following applies: 40 μM, 48h, in words. It counts as cell-based.
Data set [6] has as its system mouse leukaemic monocyte macrophage cell line (RAW 264.7). The experiment in a line: Cytotoxicity to RAW 264.7 cells. The following applies: RAW264.7, read-out: IC50 RAW 264.7. It counts as cell-based.
In data set [7] the test system is InhA, the enoyl-ACP reductase. The following applies: in words; ref Morbidoni et al., 2006; cited from earlier work.
A further data set concerns LdTopIB. The following applies: read-out: LdTopIB EC50; relaxation activity; ref Carballeira et al., 2012; cited from earlier work.
The test system of data set [8] is Mycobacterium tuberculosis H37Rv. The following applies: ref Morbidoni et al., 2006; cited from earlier work.
The next data set has as its target T3, hTopIB (Homo sapiens, UniProt P11387).
T3 sequence (P11387 1-765): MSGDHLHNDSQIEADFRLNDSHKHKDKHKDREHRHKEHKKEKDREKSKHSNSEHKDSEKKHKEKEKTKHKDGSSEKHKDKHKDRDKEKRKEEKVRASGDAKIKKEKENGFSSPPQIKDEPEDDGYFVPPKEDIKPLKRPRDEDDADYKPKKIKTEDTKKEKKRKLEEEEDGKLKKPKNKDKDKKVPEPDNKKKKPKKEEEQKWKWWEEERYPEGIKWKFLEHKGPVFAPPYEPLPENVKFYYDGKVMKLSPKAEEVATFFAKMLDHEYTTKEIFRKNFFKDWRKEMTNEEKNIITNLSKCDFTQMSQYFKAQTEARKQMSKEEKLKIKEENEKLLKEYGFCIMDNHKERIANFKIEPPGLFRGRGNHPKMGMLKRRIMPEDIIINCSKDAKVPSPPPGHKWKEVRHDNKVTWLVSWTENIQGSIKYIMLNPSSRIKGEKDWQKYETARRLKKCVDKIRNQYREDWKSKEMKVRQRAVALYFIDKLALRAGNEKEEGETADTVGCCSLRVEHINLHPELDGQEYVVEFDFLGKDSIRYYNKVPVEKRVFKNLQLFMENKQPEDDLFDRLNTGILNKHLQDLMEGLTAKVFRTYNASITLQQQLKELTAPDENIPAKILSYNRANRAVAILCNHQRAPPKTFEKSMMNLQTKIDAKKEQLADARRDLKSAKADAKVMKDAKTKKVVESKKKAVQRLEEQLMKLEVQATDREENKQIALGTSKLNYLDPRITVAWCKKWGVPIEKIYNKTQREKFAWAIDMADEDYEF
Particulars: read-out: hTopIB EC50; relaxation activity; ref Carballeira et al., 2012; cited from earlier work.

The term EC50 denotes the concentration giving half of the maximal effect. For `CCCCCCCCCCCCCCCC#CC(=O)O` [2-ODA, 2-octadecynoic acid], the IC50 on PfFabI is 1.1 µM; in data set [1], 11 µM; at PfFabZ, 1 µM; against PfFabG, 2.9 µM; in data set [2] it was 101.1 ± 0.9 µM; in data set [3], > 100 µM. Moreover, the IC50 in [4] is 26 ± 2 µM; in the data set with P. falciparum K1 (Plasmodium falciparum, K1, read-out: IC50 P. falciparum K1, Carballeira and Tasdemir, unpublished data), 20 µM; in the data set on P. falciparum K1 (read-out: IC50 P. falciparum K1, Carballeira and Tasdemir, unpublished data), 21.7 µM; in [6], 45.5 ± 3.4 µM. Further, the “In vivo incorporation of [1-14C]acetate into fatty acids and hydrocarbons” value in the data set on housefly was “inhibited”. Moreover, the “MIC against M. smegmatis mc^2 155” value in the data set with M. smegmatis mc^2 155 was 4 µM (≈ 1.12 µg/mL). Further, the Caspase-3 activation entry in the data set on caspase-3 is given as “did not produce any significant caspase-3 activation”. The LDH release result in data set [5] is on record as “significant LDH release”. For the same compound, in data set [7], the “Inhibition of InhA” value is reported as “able to inhibit”. For the same compound, the EC50 is 5.3 ± 0.7 µM with LdTopIB and 34.8 ± 2.3 µM at hTopIB. In addition, the “MIC against Mycobacterium tuberculosis H37Rv” value in data set [8] was 20 to 25 µM.

Values taken from paper PMC4110683 (Chemistry and physics of lipids, 2013).
